Measured values reported in ChEMBL document CHEMBL4513216, “Probing the Open Global Health Chemical Diversity Library for Multistage-Active Starting Points for Next-Generation Antimalarials” (ACS Infect Dis, 2020).

Experiment: Toxicity liver stage against HepG2, at 10uM
Assay type: cell-based
Design: test concentration 10 uM, cell line HepG2-A16-CD81EGFP
Conditions: human, HepG2-A16-CD81EGFP cells; read-out: INHIBITION
Method in brief: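 Uninfected HepG2-A16-CD81EGFP cells, 3 × 10^3 per well, 1536-well, plated on prespotted compound at 10 μM final, parasite-free screening media added to match infected plates; puromycin 10 μM positive, DMSO 0.5% negative; run in parallel with 48 h PbLuc assay at 37 °C, 5% CO2; viability by CellTiter-Glo luminescence, normalized to controls.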

| SMILES | cytotoxicity at 10 µM |
| --- | --- |
| COCCOc1ccnc(-c2noc([C@@H]3CCCN3CC(C)(C)C)n2)c1 | -12.7% |
| Cc1ccc(S(=O)(=O)NC[C@H]2OC[C@@H](NCc3ccncc3)[C@@H]2O)cc1 | 2.6% |
| CCc1cnc2c(c1Nc1ccc(C)c(F)c1)c(=O)n(C)c(=O)n2C | -2.5% |
| CCOc1ccc(CNC(=O)c2cnc(OC)nc2)cc1 | -0.121% |
| O=C(COc1ccc(Cl)cc1)Nc1cnc(N2CCOCC2)nc1 | -8.18% |
| Cc1nc(Nc2ccccn2)cc(N2CCN(S(C)(=O)=O)CC2)n1 | 3.96% |
| Cc1ccc(N2CCO[C@H]3CN(C(=O)c4cccc(C)n4)C[C@H]32)nn1 | 4.94% |
| c1ccc(COC[C@]23COC[C@H]2CN(c2ncccn2)C3)nc1 | 2.14% |
| O=c1cc(Cn2ccnc2)nc2n1CCCN(Cc1cccs1)C2 | 0.312% |
| Cc1ncsc1CN1CC[C@H]2OCC[C@@]2(C(=O)NCC2CC2)C1 | 2.4% |
| COc1c(C(=O)NCC(C)C)nnn1Cc1ccccc1 | 12% |
| CNc1cc(C)nc(C2COCCN2Cc2csc(C)n2)n1 (stereo not given) | 1.45% |
| O=C(c1cc(C2CC2)on1)N1C[C@H]2CC[C@](O)(c3ccccc3F)[C@H]2C1 | 5.37% |
| O=C(Nc1cc(CCC2CCN(CCO)CC2)ccn1)c1ccccn1 | -4.03% |
| Cc1noc(C)c1-c1ccc(C2CCCN2C(=O)Cn2ccnc2)nc1 (stereo not given) | -10.2% |
| CCc1nnc(Nc2cccc(C3CCN(S(=O)(=O)N(C)C)CC3)n2)s1 | -16.2% |
| Cc1cc(C(=O)N2CCc3nc4sc(C)cc4c(=O)n3CC2)on1 | -16.2% |
| COCCN1CCC(Cc2cnc(-c3ccccc3C(=O)O)cn2)CC1 | -11.9% |
| Cc1cc(-c2cnc(N3CCOCC3)nc2-c2ccc(C)s2)on1 | -5.72% |
| O=C(C1CCCC1)N1CC2(CCN(C3COC3)C2)OCc2ccccc21 (stereo not given) | 4.92% |
| O=C(C1CCCC1)N1CC2(CCN(C3COC3)CC2)Cc2ccccc21 | 7.91% |
| OCc1c(Cl)ncn1-c1ccc(F)cc1 | 6.61% |
| O=C(Cc1ccc2c(c1)CCCC2)Nc1cccnc1N1CCSCC1 | 11.4% |
| Cc1ccc(F)c(S(=O)(=O)NCc2[nH]ncc2Br)c1 | 0.67% |
| O=C(COCC1CCCO1)N(Cc1cccnc1)c1ccc(F)cc1 (stereo not given) | -2.04% |
| COc1ccc(C(C)CCNC2CCN(c3ccccn3)CC2)cc1 (stereo not given) | 5.29% |
| CCN(Cc1ncc(C(C)(C)C)o1)Cc1ccccc1C | -9.11% |
| Cc1nc(C(=O)N(CC(=O)N(C)C)CC(F)(F)F)c2ccccn12 | -16.4% |

| SMILES | cytotoxicity at 10 µM |
| --- | --- |
| CC(C)c1noc(C(C)N2CCN(Cc3nc4ccccc4[nH]3)CC2)n1 (stereo not given) | -2.16% |
| O=C(CC1CCN(c2ncnc3ccccc23)CC1)N1CCCC1 | 35.1% |
| Cc1ccc(CN(Cc2cc(C)no2)C2CC2)cc1 | -5.17% |
| O=C(CNc1cc(-n2cnnn2)ccc1F)NCc1ccccc1 | -6.2% |
| O=C(NCC(O)COc1ccccc1)Nc1nncs1 (stereo not given) | 0.555% |
| CS(=O)(=O)c1ccc(NC(=O)CSc2ccc3c(c2)CCC3)cn1 | 11.8% |
| Cc1ccc(CNC(=O)NC2CCCc3c2cnn3CCO)cn1 (stereo not given) | -11.8% |
| Cc1cc(NC(=O)c2ccccc2Br)n(C)n1 | -6.61% |
| COc1cc(C(=O)N(Cc2ccco2)C2CC2)cc(OC)c1OC | 4.53% |
| CC(CN1CCOCC1)NC(=O)NCCc1ccc(Cl)s1 (stereo not given) | -8.36% |
| Cc1ncc(CN(C)C(=O)Nc2cccc(CN3CCOC3=O)c2)s1 | -2.27% |
| CCc1cc(C)nc(N2CCN(C(C)c3nc(C)no3)CC2)n1 (stereo not given) | -2.64% |
| CNC(=O)CCCNCc1c(C)nn(CC(C)C)c1N(C)C | -2.51% |
| CCc1[nH]n(C)c(=N)c1-c1ccc2c(c1)OCO2 | -45.1% |
| Cc1ccc2cc(C(=O)N3CCS(=O)(=O)CC3)[nH]c2c1 | -56.3% |
| Cc1nc(CN(CCS(C)(=O)=O)C(C)C)cs1 | -44.2% |
| CCOCCN1CCc2cncnc2C1 | -20.7% |
| CC(O)CC(C)(C)CNS(=O)(=O)c1cccc(Cl)c1C#N (stereo not given) | -6.03% |
| COCCOC1CCN(C(=O)NCc2cc(C)oc2C)CC1 | -4.23% |
| CC(Cn1cccn1)NCc1cnc(N2CCCC2)nc1 (stereo not given) | -13% |
| COc1ccccc1C1(CNc2snc(Cl)c2C#N)CCOCC1 | 10.2% |
| N#Cc1ccc(CNC(=O)NCCNC(=O)C2CCCC2)c(F)c1 | 4.17% |
| CC(C)Cc1noc(CN2CCC(NC(=O)c3cccs3)CC2)n1 | -17.9% |
| CCC(=O)N1CCC2(C=C(C(=O)N(C)C)c3ccccc32)CC1 | -87.3% |
| Cc1cccc(CN2C[C@@H]3CN(C(=O)C4CCOC4)C[C@@H]3C2=O)c1 (stereo not given in full) | -114% |
| O=C(c1ccoc1)N1CCC2(CCCN(c3ncc(F)cn3)C2)C1 (stereo not given) | -98.3% |
| Cn1nc(C(=O)N2CCOCC2)c2c1CN(CC1CCC1)C2 | -103% |
